Data from the RNAGym collection of RNA variant scans (doi:10.1126/science.aae0568).
Fewer inactive variants are shown than the library holds.

B1: tRNA (parent)
chain: GUUCCGUUGGCGUAAUGGUAACGCGUCUCCCUCCUAAGGAGAAGACUGCGGGUUCGAGUCCCGUACGGAACG

Variants of: B1
Test: yeast fitness relative to wild type (ratio to wild type); higher = fitter; tRNA-Arg(CCU), competitive growth, 37 C, YPD
Method in brief: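 Start and end populations of a pooled competition were compared by 100-nucleotide paired-end sequencing of gene amplicons. The Saccharomyces cerevisiae strains carried tRNA-Arg(CCU) gene variants at the native genomic locus, synthesised with a 3% per-site mutation rate at 69 sites, and competed in YPD at 37°C for 24 hours in six parallel replicates. Darwinian fitness relative to wild type was based on the change in genotype frequencies. Genotypes required ≥ 100 starting reads, and estimates < 0.5 were set to 0.5.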

Variant	yeast fitness
C11A A20U U47C	≤ 0.5
C11A A20U U32C	0.733
C11A A15C A57G C61U	≤ 0.5
C11A A36G A43C	0.58
C11A A14G	0.628
C11A A42C A65U C66U	0.623
C11A A14C C34A	0.58
C11A A42G U64A G67A	≤ 0.5
G10U A20C A57G	0.511
C11A A43G U64A	0.601
G10C U64C	0.618
C11A A43G C61U	≤ 0.5
C11A A15G G58C	0.505
G10C G51A	0.585
C11A C22G G48C	0.535
G10C G18C A45C G56C A70C	≤ 0.5
G10C G25A U26C C46G	≤ 0.5
C11A A15U C34A G39C A40C G56C C61G C62G G68C	≤ 0.5
C11A A21U C30A A45U C49U C55U	≤ 0.5
C11A A21C C31A C62U	≤ 0.5
C11A A45G U53G	≤ 0.5

Variant	yeast fitness
G10C C33U G48C	≤ 0.5
C11A A36U A40C	≤ 0.5
C11A C27A A69U	≤ 0.5
G10C G12A A45C	0.539
C11A A15C C24G G58A	≤ 0.5
C11A A43U A45C U53C	≤ 0.5
G10C C49A C62U	≤ 0.5
C11A C27A C33G A42C C66U	≤ 0.5
C11A A20U C29U C33G C62A A70U	≤ 0.5
C11A A42U G44C U54A C62U A65G	≤ 0.5
C11A A20C C29U U47C A70U	≤ 0.5
G10C C34A G67A	≤ 0.5
G10C U28G G39A C49A C55U	≤ 0.5
C11A A21U A43U G58C C60A C66U	0.563
G10C U35G C62G	0.52
C11A A20G U59G	≤ 0.5
G10C G12C G39A G50A A69U	≤ 0.5
C11A A37C C49G	≤ 0.5
G10C C29U C46A	≤ 0.5
G10C C34G C49U	≤ 0.5
C11A A21U	0.606

Variant	yeast fitness
C11A A21C	0.557
G10C U35A A37U A43G	≤ 0.5
G10C C55A A65C G68A	≤ 0.5
C11A A45C	0.563
G10U A14U G44C	0.646
C11A A21U G41A G58A A65G	≤ 0.5
C11A A20U C30G A45C G48A	≤ 0.5
C11A A20C C29U	0.564
C11A A20U C61U	0.558
G10C G18A C66U	≤ 0.5
C11A A15C C24A C27A G41C G56A	0.542
C11A C22G C49G G68C A69C	≤ 0.5
C11A A36G C62U	0.539
C11A A37G C49A	0.653
G10C C33A U35C G67C	0.675
G10C C33G C46G C62G	≤ 0.5
G10C G58U	≤ 0.5
G10C G58C	0.722
G10C G58A	0.553
G10C C30G A43U G68U	≤ 0.5
G10C C55A	0.568

Variant	yeast fitness
G10C U35G C66U	≤ 0.5
G10C C34A A40G A69U	0.552
G10C G50A U59A	≤ 0.5
G10C U47A A57C	≤ 0.5
C11A A45C C55U	0.517
G10C G67U	0.689
C11A A14U C30U C33A A36U A57G A69G	≤ 0.5
G10C G41C	0.634
G10C C33G A57G	≤ 0.5
G10C U32C A42C G68C	≤ 0.5
C11A A42G U53G	≤ 0.5
G10C C34G U54C A70U	≤ 0.5
G10C U28G C33G C49U	≤ 0.5
G10C U26C C55U	0.507
G10C C34G U54C G67U	≤ 0.5
G10C C31G U32C A36U A57U C60G	≤ 0.5
C11A A20U C27U U47C G50A	0.618
C11A A21U A43U	≤ 0.5
C11A A14G C24U G41C C55G	0.581
C11A A14U U59C C62U	≤ 0.5
